Data as given in ChEMBL document CHEMBL3259554, “Discovery, synthesis, and optimization of antimalarial 4(1H)-quinolone-3-diarylethers” (J Med Chem, 2014).
Calls of active or inactive are those of the source. No cut-off for these calls is given here.

How the values were obtained:
[1] = system: HepG2; assay: Cytotoxicity against human HepG2 cells after 24 hrs incubation by Alamar Blue assay; type: cell-based; conditions: HepG2, 24 h
Summary of the method: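 HepG2 cells grown in RPMI-1640 with 10% FBS and seeded at 2 × 10⁴ cells/well, attached overnight. Drug serially diluted from 10 mM DMSO stocks to 2.5 nM–10 μM and incubated 24–36 h. Medium then replaced and cells kept a further 24 h. Resazurin added (final 10 μM) for 3 h, fluorescence read at ex 560/em 590 nm. Run in triplicate; IC50 by nonlinear logistic regression.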

[2] = system: Plasmodium yoelii; assay: Antimalarial activity against Plasmodium yoelii MR4 MRA-428 infected in mouse CF1 assessed as dose required to achieve cure measured as 30 days survival administered through oral gavage once daily for 4 days; type: functional
Summary of the method: (§1)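 P. yoelii-infected mice, randomly grouped in fours; dosing began day after inoculation (day 1), once daily by oral gavage in PEG-400 for four successive days; initial doses 0.1, 0.3, 1.0, 3.0, 10 mg/kg/day, range adjusted as needed. Day-5 Giemsa-smear parasitemia vs drug-free controls; ED50 derived graphically. Cure = parasite free 30 days after last dose; cure dose termed non-recrudescence dose.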

[3] = system: Plasmodium yoelii; assay: Antimalarial activity against Plasmodium yoelii MR4 MRA-428 infected in mouse CF1 assessed as reduction on parasite burden administered through oral gavage once daily for 4 days; type: functional; summary of the method: as §1
[4] = Antimalarial activity against multidrug-resistant Plasmodium falciparum Dd2 MRA-156 infected in human red blood cells assessed as suppression of parasitemia after 72 hrs by SYBR Green I-based fluorescence method; type: functional
Summary of the method: (§2)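 Asynchronous parasites in human erythrocytes, RPMI-1640 with HEPES, hypoxanthine, glucose, glutamine, 0.5% Albumax II; 2% hematocrit, 0.2% initial parasitemia. Triplicate 2-fold dilutions from 1 μM (lower start if needed), 72 h at 37 °C under 5% O2/5% CO2/90% N2. SYBR Green I dye-detergent added, 1 h dark at room temperature, fluorescence read. EC50 averaged over at least three determinations.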

[5] = system: Plasmodium falciparum; assay: Antimalarial activity against atovaquone-resistant clinical isolate Plasmodium falciparum TM90-C2B infected in human red blood cells assessed as suppression of parasitemia after 72 hrs by SYBR Green I-based fluorescence method; type: functional, organism-based; summary of the method: as §2
[6] = system: Plasmodium falciparum; assay: Antimalarial activity against chloroquine-sensitive Plasmodium falciparum D6 MRA-285 infected in human red blood cells assessed as suppression of parasitemia after 72 hrs by SYBR Green I-based fluorescence method; type: functional, organism-based; conditions: D6 MRA-285, 72 h; summary of the method: as §2
[7] = system: Liver microsome; assay: Metabolic stability in rat liver microsomes; type: ADME
Summary of the method: (§3)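 Compound at 1 μM incubated at 37 °C with liver microsomes (0.4 mg protein/mL) in 0.1 M phosphate pH 7.4. Started with an NADPH-regenerating system plus MgCl₂ and quenched with cold acetonitrile at time points up to 60 min. Parent loss followed by LC-MS and fitted to first-order decay to give half-life and intrinsic clearance. E_H used liver blood flow of 20.7 (human) or 55.2 (rat) mL/min/kg.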

[8] = system: Liver microsome; assay: Metabolic stability in human liver microsomes; type: ADME; summary of the method: as §3
[9] = Inhibition of human cytochrome bc1 complex derived from HEK293 cell mitochondria using 50 uM decylubiquinol as substrate
Summary of the method: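 Mitochondria isolated from HEK-293 cells by Dounce homogenization and differential centrifugation, dispersed in 2 mg/mL dodecyl maltoside for 45 min on ice, then clarified. Baseline-subtracted initial rates expressed as a fraction of uninhibited control.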

[10] = system: Plasmodium yoelii; assay: Antimalarial activity against Plasmodium yoelii MR4 MRA-428 infected in mouse CF1 assessed as reduction on parasite burden at 64 mg/kg administered through oral gavage once daily for 4 days; type: functional, organism-based; parameters: dose 64 mg/kg
Summary of the method: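 P. yoelii model in mice, randomized into groups of four. Oral gavage in PEG-400 once daily for four successive days, starting the day after inoculation. Giemsa-stained blood smears read microscopically on day 5. Parasite burden compared with drug-free controls. Animals parasite free 30 days after the last dose counted as cured.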

[11] = Inhibition of cytochrome bc1 complex isolated from trophozoite stage Plasmodium falciparum
Summary of the method: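 P. falciparum mitochondrial preparation assayed for cytochrome c reductase at 35 °C in a stirred cuvette. Buffer: 100 μM decylubiquinol, 100 μM horse heart cytochrome c, 0.1 mg/mL dodecyl maltoside, 60 mM HEPES pH 7.4, 10 mM malonate, 1.0 mM EDTA, 2.0 mM KCN. Baseline subtracted from the initial rate; activity expressed as a fraction of uninhibited control.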

[12] = Selectivity ratio of IC50 for human cytochrome bc1 complex to EC50 for Plasmodium falciparum cytochrome bc1 complex

COc1cc2[nH]c(C)c(-c3ccc(Oc4ccc(F)c(OC(F)(F)F)c4)cc3)c(=O)c2cc1Cl
IC50 [1]: > 10000 nM | NRD [2]: >3 mg/kg/day | ED50 ([3]; MR4 MRA-428, po, 96 h): 0.06 mg/kg/day | EC50 [4]: 0.5 nM | EC50 [5]: 0.3 nM | EC50 [6]: 0.4 nM

Cc1[nH]c2ccccc2c(=O)c1-c1ccc(Oc2ccc(OC(F)(F)F)cc2)nc1
IC50 [1]: > 10000 nM | EC50 [4]: 5.8 nM | EC50 [5]: 4.3 nM | EC50 [6]: 3 nM

COc1ccc2c(=O)c(-c3ccc(Oc4ccc(OC(F)(F)F)cc4)cc3)c(C)[nH]c2c1
IC50 [1]: > 10000 nM | Stability [7]: Unstable | Stability [8]: Unstable | EC50 [4]: 3.4 nM | IC50 [9]: > 10000 nM | EC50 [5]: 2.3 nM | EC50 [6]: 1.7 nM

CCN(CC)CCCC(C)Nc1ccnc2cc(Cl)ccc12 (stereo unspecified) [CHLOROQUINE]
Activity [10]: inactive | NRD [2]: >64 mg/kg/day | ED50 ([3]; MR4 MRA-428, po, 96 h): 2.2 mg/kg/day

COc1cc2[nH]c(C)c(-c3ccc(Oc4ccc(OC(F)(F)F)cc4)nc3)c(=O)c2cc1Cl
IC50 [1]: > 10000 nM | NRD [2]: >3 mg/kg/day | ED50 ([3]; MR4 MRA-428, po, 96 h): 0.3 mg/kg/day | EC50 [4]: 0.2 nM | EC50 [5]: 0.4 nM | EC50 [6]: 0.3 nM

Cc1[nH]c2ccc(F)cc2c(=O)c1-c1ccc(Oc2ccc(OC(F)(F)F)cc2)nc1
IC50 [1]: > 10000 nM | EC50 [4]: 13 nM | EC50 [5]: 11 nM | EC50 [6]: 13 nM

COc1cc2[nH]c(C)c(-c3ccc(Oc4ccc(OC(F)(F)F)c(F)c4)cc3)c(=O)c2cc1Cl
IC50 [1]: > 10000 nM | EC50 [4]: 12 nM | EC50 [5]: 5.8 nM | EC50 [6]: 12 nM

COc1cc2[nH]c(C)c(-c3ccc(Oc4ccc(F)cc4)cc3)c(=O)c2cc1Cl
IC50 [1]: > 10000 nM | NRD [2]: >3 mg/kg/day | ED50 ([3]; MR4 MRA-428, po, 96 h): < 1 mg/kg/day | EC50 [4]: 3.8 nM | EC50 [6]: 0.8 nM

O=C1C(O)=C([C@H]2CC[C@H](c3ccc(Cl)cc3)CC2)C(=O)c2ccccc21 [ATOVAQUONE]
IC50 [1]: > 10000 nM | IC50 [11]: 2 nM | EC50 [4]: 0.1 nM | IC50 [9]: 410 nM | EC50 [5]: 7700 nM | EC50 [6]: 0.1 nM

COc1cc2[nH]c(C)c(-c3ccc(Oc4ccc(C(F)(F)F)cn4)cc3)c(=O)c2cc1Cl
IC50 [1]: > 10000 nM | EC50 [4]: 6.8 nM | EC50 [5]: 4.1 nM | EC50 [6]: 8.1 nM

COc1cc2[nH]c(C)c(-c3ccc(Oc4cccc(OC(F)(F)F)c4)cc3)c(=O)c2cc1Cl
IC50 [1]: > 10000 nM | NRD [2]: >3 mg/kg/day | ED50 ([3]; MR4 MRA-428, po, 96 h): > 3 mg/kg/day | EC50 [4]: 0.03 nM | EC50 [5]: < 0.03 nM | EC50 [6]: 0.03 nM

COc1cc2[nH]c(C)c(-c3ccc(Oc4ccc(C(F)(F)F)cc4)cc3)c(=O)c2cc1Cl
IC50 [1]: > 10000 nM | NRD [2]: 1 mg/kg/day | ED50 ([3]; MR4 MRA-428, po, 96 h): 0.03 mg/kg/day | EC50 [4]: 0.3 nM | EC50 [5]: 0.05 nM | EC50 [6]: 0.3 nM

COc1cc2[nH]c(C)c(-c3ccc(Oc4ccc(Cl)cc4)cc3)c(=O)c2cc1Cl
IC50 [1]: > 10000 nM | NRD [2]: >0.3 mg/kg/day | ED50 ([3]; MR4 MRA-428, po, 96 h): 0.05 mg/kg/day | EC50 [4]: 1.8 nM | EC50 [5]: 1.2 nM | EC50 [6]: 1.9 nM

COc1cc2[nH]c(C)c(-c3ccc(Oc4ccc(OC(F)(F)F)cc4)cc3)c(=O)c2cc1Cl
IC50 [1]: > 10000 nM | Stability [7]: Stable | NRD [2]: 0.3 mg/kg/day | EC50 [11]: 0.56 nM | Stability [8]: Stable | ED50 ([3]; MR4 MRA-428, po, 96 h): 0.02 mg/kg/day | ED90 ([3]; MR4 MRA-428, po, 96 h): 0.06 mg/kg/day | EC50 [4]: 2.5 nM | IC50 [9]: > 10000 nM | Ratio IC50/EC50 [12]: > 20000 | EC50 [5]: 1.4 nM | EC50 [6]: 2.2 nM

Cc1[nH]c2ccc(F)cc2c(=O)c1-c1ccc(Oc2ccc(OC(F)(F)F)cc2)cc1
IC50 [1]: > 10000 nM | Stability [7]: Stable | NRD [2]: 3 mg/kg/day | Stability [8]: Stable | ED50 ([3]; MR4 MRA-428, po, 96 h): 0.1 mg/kg/day | EC50 [4]: 2.4 nM | IC50 [9]: > 10000 nM | EC50 [5]: 1.7 nM | EC50 [6]: 1.5 nM

COc1cc2[nH]c(C)c(-c3cnc(Oc4ccc(OC(F)(F)F)cc4)nc3)c(=O)c2cc1Cl
IC50 [1]: > 10000 nM | EC50 [4]: > 2500 nM | EC50 [5]: > 2500 nM | EC50 [6]: > 2500 nM

COc1cc2[nH]c(C)c(-c3ccc(Oc4ccc(OC(F)(F)F)cc4)cc3)c(=O)c2cc1F
IC50 [1]: > 10000 nM | Stability [7]: Stable | Stability [8]: Stable | ED50 ([3]; MR4 MRA-428, po, 96 h): 0.05 mg/kg/day | EC50 [4]: 1.4 nM | IC50 [9]: > 10000 nM | EC50 [5]: 0.5 nM | EC50 [6]: 1.4 nM

CCCCCCCc1c(C)[nH]c2cc(OC)c(Cl)cc2c1=O
EC50 [4]: 2.3 nM | IC50 [9]: > 10000 nM | EC50 [5]: 0.8 nM | EC50 [6]: 1.4 nM

CCCCCCCc1c(C)nc2cc(OC)ccc2c1O
IC50 [1]: > 10000 nM | NRD [2]: inactive | ED50 [3]: inactive | EC50 [4]: 3.1 nM | IC50 [9]: > 10000 nM | EC50 [5]: 11 nM | EC50 [6]: 3.8 nM

Cc1[nH]c2ccccc2c(=O)c1-c1ccc(Oc2ccccc2)cc1
IC50 [1]: > 10000 nM | EC50 [4]: 12 nM | EC50 [5]: 7.2 nM | EC50 [6]: 8.4 nM

Cc1[nH]c2ccccc2c(=O)c1-c1ccc(Oc2ccc(OC(F)(F)F)cc2)cc1
IC50 [1]: > 10000 nM | NRD [2]: 3 mg/kg/day | IC50 [11]: 8.9 nM | ED50 ([3]; MR4 MRA-428, po, 96 h): 0.1 mg/kg/day | EC50 [4]: 5.9 nM | IC50 [9]: 1900 nM | EC50 [5]: 7.5 nM | EC50 [6]: 4.1 nM

Cc1[nH]c2ccc(Cl)cc2c(=O)c1-c1ccc(Oc2ccc(OC(F)(F)F)cc2)nc1
IC50 [1]: > 10000 nM | EC50 [4]: 6.1 nM | EC50 [5]: 1.5 nM | EC50 [6]: 3.6 nM

Cc1[nH]c2ccc(Cl)cc2c(=O)c1-c1ccc(Oc2ccc(OC(F)(F)F)cc2)cc1
IC50 [1]: > 10000 nM | Stability [7]: Stable | NRD [2]: >3 mg/kg/day | Stability [8]: Stable | ED50 ([3]; MR4 MRA-428, po, 96 h): 0.2 mg/kg/day | EC50 [4]: 5.6 nM | IC50 [9]: > 10000 nM | EC50 [5]: 2.3 nM | EC50 [6]: 3.2 nM

COc1cc2[nH]c(C)c(-c3ccc(Oc4ccc(OC(F)(F)F)cc4)cn3)c(=O)c2cc1Cl
IC50 [1]: > 10000 nM | NRD [2]: >3 mg/kg/day | ED50 ([3]; MR4 MRA-428, po, 96 h): < 1 mg/kg/day | EC50 [4]: 0.5 nM | EC50 [5]: 0.2 nM | EC50 [6]: 0.4 nM

COc1cc2[nH]c(C)c(-c3ccc(Oc4ccccc4)cc3)c(=O)c2cc1F
IC50 [1]: > 10000 nM | EC50 [4]: 43 nM | EC50 [5]: 8.5 nM | EC50 [6]: 40 nM
